Xi reactivation: activators of X-chromosome reactivation in mouse fibroblasts; XiGFP mouse fibroblasts, % GFP-positive cells imaging, 3 d; cells co-treated with 5-aza-dC sensitizer; scaled so ellipticine positive control = 100%; activation, % at 7.58 µM; 360,000 tested, 0.055% active;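 active means mean normalized replicate activation at least 10% and every replicate at or above 10%; inconclusive means only one of the two criteria met; inactive means mean below 10% and not all replicates reach 10%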;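 further: 0% = median of on-plate neutral control wells and 100% = ellipticine 6 µM median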
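Material: XiGFP fibroblasts, SV40-immortalized; Buffer or medium: DMEM containing 5-aza-dC; Compound dosing: single point; Times: 3 days compound exposure.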
LGR2 inh: Drosophila LGR2 receptor signaling inhibition; inhibition, % at 9.99 µM; 380,000 tested, 0.35% active; AID 720647; HEK293 LGR2, CRE-luciferase, bursicon-stimulated, 4 h;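 active means drop in luminescence signal, shown as inhibition above about 50% in the replicate tests, limit read from the data, passing the limit was not always enough; inconclusive means probably only some replicates passing the limit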;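 further: agonist challenge used bursicon conditioned medium at about half maximal strength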
TWEAK Fn14 block: inhibitors of TWEAK-Fn14 interaction signaling. TWEAK-stimulated Fn14 reporter cells, luciferase luminescence, 8 h. inhibition, % at 10 µM. 360,000 tested, 2% active. AID 1159606; in the data active means inhibition above about 50%
CaV13 ICDI inh: Primary screen for inhibitors of IQ motif and Ca2+-dependent inactivation inhibitor domain binding in CACNA1D, Förster resonance energy transfer in living cells, … | HEK cells, CFP/YFP FRET ICDI-IQ, plate reader, 10 min; percent FRET-ratio fall versus neutral wells | inhibition, % at 12.3 µM | 340,000 tested, 0.098% active | AID 743397;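 active means mean replicate inhibition of at least 30% and at least 1% of replicates passing that level; inconclusive means only one of the two criteria is met; inactive means neither criterion is met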;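 further: 0% = median of the neutral control wells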
TROY NFkB inh: inhibitors of TROY-dependent NF-kB signaling; Q293 LMP1-TROYcd NF-kB luciferase reporter, 4 h; inhibition, % at 10 µM; 360,000 tested, 0.98% active; AID 1347056;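 active means compounds whose plate-normalised and pattern-corrected inhibition of the luciferase reporter signal at the single screening dose is 50% or more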
The depositor's hits bear a star; ? = inconclusive; nt = not tested or not shown; + = active, no number. Rows were chosen to be rich in hits. Some 2% of all compounds tested hit in one or more screens of this group.

SMILES	Xi reactivation	LGR2 inh	TWEAK Fn14 block	CaV13 ICDI inh	TROY NFkB inh
COc1ccccc1/C=N/Nc1nc(C)cc(=O)[nH]1	0.5	6.9	4.3	40.3*	-10.1
O=C(CSc1nc2ccccc2o1)Nc1nc(-c2ccccc2)cs1	0.4	-39.7	84.2*	-5.6	80.1*
Cc1ccc(NC(=S)NNc2ncc(C(F)(F)F)cc2Cl)c(C)c1	nt	nt	8.9	0.9	21.1
COc1cccc(-c2nc(NCc3ccccc3)c3ccccc3n2)c1O	0.0	-3.0	19.5	-3.5	29.6
COCCN1C=C(C(=O)OC)C(c2ccc(Cl)cc2)C(C(=O)OC)=C1	0.2	-4.5	10.8	+	12.0
C[C@@H]1CN([C@@H](C)CO)S(=O)(=O)c2ccc(C3=CCCCC3)cc2O[C@H]1CN(C)CC1CC1	-0.8	1.7	nt	nt	nt
COc1ccc(CC(=O)Nc2nc(-c3ccncc3)cs2)cc1	0.3	26.6	8.0	-1.9	-4.7
CCOc1ccccc1-n1c(SCC(=O)Nc2ccccc2C(=O)O)nc2ccccc2c1=O	0.0	40.5	92.3*	-2.4	77.9*
CNC(=O)C[C@H]1CC[C@@H]2[C@H](COc3ccc(NC(=O)Nc4ccccc4)cc3C(=O)N2C)O1	0.4	16.9	nt	nt	nt
Cc1ccc(/C=C/C(O)=C2/C(=O)N(C)C3(C)CC2c2ccccc2O3)cc1 (configuration not stated)	nt	nt	51.2*	nt	1.6
CCC(C)(C)C1CCc2c(sc(NC(=O)c3ccccc3C(=O)O)c2C#N)C1 (configuration not stated)	0.1	nt	9.0	-21.5	71.7*
Cc1noc(C)c1S(=O)(=O)N(C)C[C@H]1Oc2ccc(NC(=O)Cc3ccccc3)cc2CC(=O)N([C@H](C)CO)C[C@@H]1C	0.0	17.6	nt	nt	nt
CCCNC(=O)N1C[C@@H]2[C@H](c3ccccc31)[C@H](CO)N2C(=O)Nc1ccc(F)cc1	0.2	-9.0	nt	nt	nt
CC[C@@]1(c2ccccc2)C(=O)N(C(=O)OC)N1C(=O)OC	0.0	9.9	-8.4	-5.8	-2.2
C[C@@H]1CN([C@H](C)CO)S(=O)(=O)c2ccc(Br)cc2O[C@H]1CN(C)S(=O)(=O)c1ccccc1	-0.1	0.1	nt	nt	nt
CCN1[C@H](C(=O)NCCN2CCCCC2)[C@@H](CO)[C@@H]2Cn3c(ccc(-c4ccc(OC)cc4)c3=O)[C@@H]21	0.5	0.9	nt	nt	nt
COc1ccc(NC(=O)O/N=C/c2c(C)nn(C(C)(C)C)c2C)cc1	0.0	nt	-9.7	-20.6	64.9*
COc1ccc(-c2csc3ncnc(Sc4nnnn4C)c23)cc1	0.1	?	56.0*	-5.6	28.6
COc1cc(CNc2ccc3c(c2)CCC3)cc(OC)c1O	nt	19.2	37.4	-4.6	10.4
Cc1nn(C(C)(C)C)c(C)c1/C=N/OC(=O)Nc1ccc(Cl)c(Cl)c1	0.0	nt	104.7*	-18.6	87.0*
C[C@H](CO)N1C[C@H](C)[C@H](CN(C)C(=O)C2CCCCC2)Oc2cc(C#CC3CC3)ccc2S1(=O)=O	-0.1	12.4	nt	nt	nt
O=C(Cc1nc2ccccc2[nH]c1=O)c1ccccc1	0.1	-38.5	30.9	57.9*	-42.1
C[C@H]1CN([C@@H](C)CO)C(=O)c2cccc(NS(=O)(=O)c3ccc(Cl)cc3)c2O[C@H]1CN(C)Cc1ccc(Cl)c(Cl)c1	0.2	7.8	nt	nt	nt
O=c1oc2cc(O)ccc2cc1-c1nc2ccccc2o1	-0.1	6.8	18.7	38.0*	-33.9
O=C1c2ccccc2C(=O)c2c(Nc3ccc(CCO)cc3)ccc(O)c21	0.3	14.0	12.0	-4.2	6.4
SMILES	Xi reactivation	LGR2 inh	TWEAK Fn14 block	CaV13 ICDI inh	TROY NFkB inh
CCC(=O)N1C[C@H](C)[C@H](OC)CN(C)C(=O)c2cc(NC(=O)NC(C)C)ccc2OC[C@H]1C	0.0	-1.7	nt	nt	nt
Cc1nc2cc(N3CCN(C)CC3)c(NC(=O)Cc3ccccc3)cc2c(=O)n1Cc1ccccc1	nt	nt	87.1*	-4.5	59.0*
COc1cccc(-c2ccc3c(c2)[C@@H]2[C@@H](CCN2C(=O)c2cnccn2)[C@@H](CO)N3)c1	0.2	-14.6	nt	nt	nt
Cc1ccc(SC2=C(Sc3ccc(C)cc3)C(=O)c3ccccc3C2=O)cc1	0.0	-90.8	47.4	-19.1	59.6*
COc1cc(OC)c2c(-c3cccc(-c4ccc(C(C)=O)cc4)c3)cc(=O)oc2c1	nt	nt	77.1*	nt	55.8*
CCOC(=O)C1CCCN(C(=O)Cn2cccc2C(=O)c2ccccc2)C1 (configuration not stated)	nt	nt	98.6*	-5.1	29.7
COc1cc(CNCc2ccccc2Cl)ccc1OCC(=O)NC1CCCCC1	-0.1	-9.1	86.1*	-4.9	4.1
CC(=O)N/C(=N\c1nc(C)cc(C)n1)Nc1ccc2ccccc2c1	0.2	8.8	74.0*	-19.1	77.5*
CN(C)S(=O)(=O)N1CCC(Oc2cccc(C(=O)NC3CCCCC3)c2)CC1	0.0	-2.3	22.5	-7.3	8.2
O=[N+]([O-])c1ccc(NN=Cc2ccccc2)nc1	0.0	-40.9	-12.3	-8.4	-67.9
CC(=O)c1c(C)oc2c1cc(O)c1ccccc12	0.1	-9.4	-20.6	-1.7	-22.1
CN(C)CC(=O)Nc1ccc2c(c1)[C@@H]1C[C@@H](CC(=O)N3CCc4ccccc4C3)O[C@@H](CO)[C@@H]1O2	0.0	5.2	nt	nt	nt
COC(=O)Cc1[nH]n(-c2nc3ccccc3s2)c(=O)c1C(C)=Nc1ccc(Cl)cc1	0.1	-4.7	16.7	-4.3	43.5
CCOc1ccc2nc(NC(=O)CSc3nc4c(c(=O)n(C)c(=O)n4C)n3C(C)C)sc2c1	nt	-6.1	53.3*	-7.6	50.1*
O=C(Nc1cccc(S(=O)(=O)N2CCCC2)c1)c1ccco1	-0.6	-11.7	11.0	-6.4	9.9
CS(=O)(=O)c1ccc(C(=O)OCC(=O)NC23CC4CC(CC(C4)C2)C3)cc1[N+](=O)[O-]	0.3	-3.1	101.6*	-14.5	72.5*
CC(C)CCn1c(CN2CC(C)OC(C)C2)nc2c1c(=O)n(C)c(=O)n2C (configuration not stated)	-0.2	9.5	9.9	37.2*	4.0
CCC(=NCc1ccccc1)c1c(C(F)(F)F)[nH]n(-c2nc3ccccc3s2)c1=O	nt	nt	41.4	-3.8	-63.4
Cn1nnnc1Sc1ncnc2scc(-c3cccc4c3sc3ccccc34)c12	-0.1	31.6	24.7	-5.5	-9.3
COc1cccc2c1C(=O)c1c(O)c3c(c(O)c1C2=O)CC(O)(C(=O)CO)CC3OC1CC(N(C)C)C(O)C(C)O1 (configuration not stated)	2.8	nt	97.4*	-23.1	56.5*
CC(C)(C)c1ccc(C(=O)Nc2cccc3c(=O)[nH][nH]c(=O)c23)cc1	0.3	25.5	80.0*	-6.4	52.8*
COc1ccccc1C(=O)Nc1ccc(NC(=O)c2ccco2)cn1	nt	-40.0	-2.4	-2.8	-55.6
O=[N+]([O-])c1ccc(-c2cnc(SC(c3ccccc3)c3ccccc3)[nH]2)cc1	0.2	?	79.3*	-6.4	61.9*
COc1ccc(S(=O)(=O)Nc2ccc3c(c2)C(=O)N([C@H](C)CO)C[C@@H](C)[C@H](CN(C)S(=O)(=O)c2cccs2)OCCCC[C@@H](C)O3)cc1	0.1	1.4	nt	nt	nt
Cn1cnnc1Sc1ccc(/C=C/C(=O)c2ccc(O)cc2)cc1[N+](=O)[O-]	0.2	66.0*	90.2*	-18.8	27.3
COC(=O)CCN1CCc2cc(N=Nc3ccc([N+](=O)[O-])cc3)ccc21	0.0	-80.9	30.2	-2.4	52.7*
Cc1ccc(/C=C/C(=O)Nn2cnnc2)cc1	nt	nt	57.0*	nt	-12.3
O=C(NCC1CC1)[C@@H]1[C@@H](CO)[C@@H]2Cn3c(ccc(-c4ccccc4)c3=O)[C@@H]2N1CC1CC1	0.2	-7.0	nt	nt	nt

Source: PubChem
